Test results taken from publication PMC8319936 (ACS Omega, 2021).

Columns and labels:
[1] = target: catalytic domain of human MMP13 (Homo sapiens, UniProt P45452); assay: Biochemical MMP-13 FRET assay; details: vs compound 13
[2] = PAMPA permeability; assay type: in vitro ADME
[3] = Rat pharmacokinetics; assay type: in vivo, Sprague Dawley rats; details: Sprague Dawley, plasma
Procedure, shortened: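 Sprague Dawley rats (N = 3) were dosed i.v. at 1 mpk in 70% PEG or by oral gavage as a methylcellulose suspension. Serial blood samples were anticoagulated and centrifuged to plasma. Parent compound was quantified in plasma, and PK parameters were calculated by noncompartmental analysis.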

[4] = Caco-2 permeability; assay type: in vitro ADME; details: human, Caco-2, pH 7.4
Procedure, shortened: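 Caco-2 cells were seeded at 80,000 cells/cm2 on polycarbonate Transwell filters and grown 21–25 days. Monolayers were pre-equilibrated with HBSS pH 7.4 for 30 min at 37 °C. Dosing solution was 50 mM nominal in HBSS, stirred overnight at room temperature, filtered and added apically (A/B) or basolaterally (B/A). Receiver sampled at 15–150 min, in duplicate. Papp (cm/s) by LC/MS/MS.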

[5] = test system: collagen antibody-induced arthritis; assay: Murine collagen antibody-induced arthritis; assay type: in vivo, female B10.RIII mice; details: 100 mg/kg twice daily oral gavage from day 4, day 14
Procedure, shortened: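 Female B10.RIII mice, 8–10 weeks old, received 2 mg anti-collagen II monoclonal antibody cocktail i.p., then 37.5 μg LPS i.p. 3 days later. From day 4, compounds or vehicle (1% CMC, 0.015% Tween 80, 10 mL/kg) were given by oral gavage twice daily. Each limb was scored visually daily, days 3–14, and group mean computed. Body weight recorded every other day.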

[6] = target: catalytic domain of recombinant human MMP-8 (Homo sapiens, UniProt P22894); assay: MMP-8 biochemical assay
Chain of catalytic domain of recombinant human MMP-8 (P22894 100-262 limits assumed): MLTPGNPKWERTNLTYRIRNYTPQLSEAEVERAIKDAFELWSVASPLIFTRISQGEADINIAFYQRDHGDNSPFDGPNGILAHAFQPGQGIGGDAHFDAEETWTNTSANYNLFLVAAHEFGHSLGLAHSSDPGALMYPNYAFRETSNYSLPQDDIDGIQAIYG
Procedure, shortened: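 FRET cleavage assay with 2 nM recombinant human MMP-8 catalytic domain and 2 μM quenched FRET peptide substrate. Incubated 30 min at 28 °C/80% humidity; fluorescence read at ex 485/em 535 nm.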

[7] = hPPB; assay type: in vitro ADME; details: human

loss of potency relative to 13 [1] [fold]	Papp [2] [×10⁻⁶ cm/s]	half-life [3] [h]	Papp A→B at 150 min, 50 mM [4] [×10⁻⁶ cm/s]	Papp B→A at 150 min, 50 mM [4] [×10⁻⁶ cm/s]	IC50 [6] [µM]	hPPB (% bound) [7] [% bound]	SMILES	overall mean arthritic score vs vehicle control [5]
10	–	–	–	–	–	–	Cc1noc(-c2cc3cc(-c4[nH]c(C(=O)NCc5ccccc5)nc4C)ccc3[nH]2)n1 [Compound 21, 4-Methyl-5-[2-(3-methyl-[1,2,4]oxadiazol-5-yl)-1H-indol-5-yl]-1H-imidazole-2-carboxylic Acid Benzylamide]	–
–	29	0.9	3.5	9	3.1	93	Cc1noc(-c2cc3cc(-c4nc(C(=O)NCc5ccncc5)[nH]c4C)ccc3[nH]2)n1 [Compound 17, 4-Methyl-5-[2-(3-methyl-[1,2,4]oxadiazol-5-yl)-1H-indol-5-yl]-1H-imidazole-2-carboxylic Acid (Pyridin-4-ylmethyl)-amide]	significantly reduced
–	–	1.8	–	–	–	–	CCNC(=O)c1nc(-c2ccc3[nH]c(-c4nc(C)no4)cc3c2)c(C)[nH]1 [Compound 15, 4-Methyl-5-[2-(3-methyl-[1,2,4]oxadiazol-5-yl)-1H-indol-5-yl]-1H-imidazole-2-carboxylic Acid Ethylamide]	–
